The source made the active and inactive calls. No cut-off for these calls is given here.
Assays:
[1] = tested on: Vesicular stomatitis virus; test: Antiviral activity against Vesicular stomatitis virus pseudoparticle expressing glycoprotein assessed as inhibition of pseudoparticles entry into human Huh-H1 cells after 2 days by luciferase reporter gene assay; assay type: functional, organism-based
[2] = Cytotoxicity against human Huh-H1 cells; assay type: cell-based
Hepatitis C virus [3] = test: Antiviral activity against HCV genotype-1 pseudoparticle expressing envelope protein E1 and E2 assessed as inhibition of pseudoparticles entry into human Huh-H1 cells after 2 days by luciferase reporter gene assay; assay type: functional, organism-based, Hepacivirus hominis; settings: genotype 1, Huh-H1, 48 h
[4] = Selectivity index, ratio of CC50 for human HuH7 cells to EC50 for cell culture derived HCV; design: species or system Huh-7
Procedure, shortened: (§1)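 Naïve Huh-7 cells in 384-well plates were given serially diluted compound, then infected with cell culture-derived HCV (HCVcc) at MOI 1. Live cells were analysed 72 h post-infection. EC50 came from 10-point dose-response in duplicate with quadruplicate measurements, or 5-point in duplicate for one series. CC50 came from automated per-well cell counts. SI = CC50/EC50.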

[5] = Cytotoxicity against human HuH7 cells; assay type: cell-based, Huh-7; procedure, shortened: as §1
Hepatitis C virus [6] = test: Antiviral activity against cell culture derived HCV infected in human HuH7 cells assessed as inhibition of viral replication after 72 hrs; assay type: functional, organism-based, Hepacivirus hominis; settings: Huh-7, 72 h; procedure, shortened: as §1

| Structure (SMILES) | inhibition [1] | CC50 [2] | EC50 (Hepatitis C virus [3]) | Ratio CC50/EC50 [4] | CC50 [5] | EC50 (Hepatitis C virus [6]) |
| --- | --- | --- | --- | --- | --- | --- |
| CCCCCNc1nc(Nc2ccc([N+](=O)[O-])cc2)nc(OCC(F)(F)F)n1 | inactive | > 25 µM |  |  |  |  |
| Cc1ccccc1-c1nn(-c2ccc(F)cc2F)cc1CNCCCN(C)C | inactive | > 25 µM | 6.1 µM | >3 | > 20 µM | 6.7 µM |
| Cc1ccccc1-c1nn(-c2ccc([N+](=O)[O-])cc2)cc1CNCCN1CCN(C)CC1 |  |  |  | >41 | > 20 µM | 0.49 µM |
| CN1CCN(CCNCc2cn(-c3ccc(F)cc3F)nc2-c2ccc(Cl)cc2)CC1 | inactive | 9.1 µM | 1.9 µM | 50 | 19 µM | 0.38 µM |
| Cc1cccc(-c2nn(-c3ccc(F)cc3F)cc2CNCCN2CCN(C)CC2)c1 |  |  |  | >12 | > 20 µM | 1.7 µM |
| Cc1ccccc1-c1nn(-c2ccc(F)cc2F)cc1CNCCCN1CCN(C)CC1 |  |  |  | >9 | > 20 µM | 2.2 µM |
| CCCN1CCC(CNCc2cn(-c3ccc(C(F)(F)F)cc3)nc2-c2ccc(Cl)cc2)CC1 |  |  |  | 6.7 | 1.9 µM | 0.29 µM |
| Cc1ccccc1-c1nn(-c2ccc(F)c(F)c2)cc1CNCCN1CCN(C)CC1 |  |  |  | >7.7 | > 20 µM | 2.6 µM |
| CN1CCN(CCNCc2cn(-c3ccc(F)cc3F)nc2-c2ccccc2Cl)CC1 |  |  |  | >6.1 | > 20 µM | 3.3 µM |
| Cc1ccccc1-c1nn(-c2cccc(C(F)(F)F)c2)cc1CNCCN1CCN(C)CC1 |  |  |  | 20 | 18 µM | 0.91 µM |
